Tests used:
[1] = system: Trypanosoma brucei brucei; test: Antikinetoplastid activity against Trypanosoma brucei brucei CMP by drug incubation infectivity test; assay type: functional; conditions: read-out: MEC
Leishmania donovani [2] = test: Antikinetoplastid activity against Leishmania donovani MHOM/ET/67/HU3 promastigotes after 3 days incubation at 27 degC under dark condition and 5% CO2 atmosphere by MTT assay; assay type: functional, organism-based; conditions: MHOM/ET/67/HU3, 72 h
[3] = Cytotoxicity against human MCF7 cells assessed as cell survival at 100 uM after 72 hrs incubation by MTT assay; assay type: cell-based; conditions: read-out: Survival
[4] = Cytotoxicity against mouse RAW264.7 cells assessed as cell survival at 100 uM after 24 hrs incubation by trypan blue exclusion method; assay type: cell-based; conditions: read-out: Survival
In short: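 RAW 264.7 mouse macrophages grown in DMEM with 10% heat-inactivated FBS, seeded at 5 × 10^4 cells/well, and held 24 h at 37 °C in 5% CO2. Medium was then replaced with fresh DMEM containing compound, followed by a further 24 h incubation. Cells were scraped off, stained with trypan blue and counted live on a hemocytometer. Viability is given as % of untreated cells (100%).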

Leishmania donovani [5] = test: Antikinetoplastid activity against Leishmania donovani MHOM/ET/67/HU3 amastigotes after 3 days incubation at 37 degC under dark condition and 5% CO2 atmosphere by SYBR green I dye based assay; assay type: functional, organism-based; conditions: MHOM/ET/67/HU3, 72 h
In short: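 Axenic amastigotes were obtained by diluting log-phase LV9 promastigotes into amastigote medium (M-199 with KCl, glucose, glutamine, trypticase peptone, haemin, 20% FBS; pH 5.5) and grown at 37 °C in 5% CO2. Parasites were exposed to the compounds for 72 h, then lysed. Growth was read by SYBR Green I DNA fluorescence against a parasite-density standard range, and the IC50 was derived.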

MCF7 = test: Cytotoxicity against human MCF7 cells assessed as cell viability after 72 hrs incubation by MTT assay; assay type: cell-based; conditions: MCF7, 72 h

In the case of `Cc1ccc(S(=O)(=O)Oc2c(N)c(=O)n(C)c3ccccc23)cc1`, the minimal effective concentration [1] is reported as 12.5 µM, the IC50 (Leishmania donovani [2]) is reported as 30 µM and the viability at 72 h, 100 µM [3] is reported as 24%.

For `COc1cc(C(=O)Nc2c(OS(=O)(=O)c3ccc(C)cc3)c3ccccc3[nH]c2=O)cc(OC)c1OC`, the minimal effective concentration [1] was greater than 200 µM, the IC50 (Leishmania donovani [2]) was 18 µM and the viability at 72 h, 100 µM [3] was 55%.

For `CCCCCCCCCCCCCCCCOP(=O)([O-])OCC[N+](C)(C)C` [MILTEFOSINE], the viability at 24 h, 100 µM [4] was 85% and the IC50 (Leishmania donovani [5]) was 5 µM.

`Cc1ccc(S(=O)(=O)Oc2c([N+](=O)[O-])c(=O)n(C)c3ccccc23)cc1` showed a minimal effective concentration [1] greater than 200 µM, a viability at 24 h, 100 µM [4] of 100% and an IC50 (Leishmania donovani [5]) of 2 µM. The IC50 (Leishmania donovani [2]) was 3 µM.

`Cn1c(=O)c(NC(=O)CCCCCCCCCCOn2nnc3ccccc32)c(O)c2ccccc21` gave a minimal effective concentration [1] of 200 µM, an IC50 (Leishmania donovani [2]) of 34 µM and a viability at 72 h, 100 µM [3] of 72%.

Molecule `CCCC(=O)Nc1c(O)c2ccccc2n(C)c1=O` has a minimal effective concentration [1] greater than 200 µM, an IC50 (Leishmania donovani [5]) of 3 µM and an IC50 (Leishmania donovani [2]) of 11 µM. The viability at 72 h, 100 µM [3] was 97%.

For `COc1ccc(C(=O)Nc2cc3ccccc3n(C)c2=O)cc1`, the minimal effective concentration [1] was greater than 200 µM, the IC50 (Leishmania donovani [2]) was greater than 100 µM and the viability at 72 h, 100 µM [3] was 89%.

`COc1cc(C(=O)Nc2c(OS(=O)(=O)c3ccc(C)cc3)c3ccccc3n(C)c2=O)cc(OC)c1OC` showed a minimal effective concentration [1] greater than 200 µM, an IC50 (Leishmania donovani [2]) of 41 µM and a viability at 72 h, 100 µM [3] of 84%.

`Cc1ccc(S(=O)(=O)Oc2c(NC(=O)c3ccc4c(c3)CCC(C)(C)O4)c(=O)n(C)c3ccccc23)cc1` showed a minimal effective concentration [1] greater than 200 µM, an IC50 (Leishmania donovani [2]) of 30 µM and a viability at 72 h, 100 µM [3] of 100%.

Work on `Cn1c(=O)c(NC(=O)c2cc3ccccc3[nH]2)c(O)c2ccccc21` yielded a minimal effective concentration [1] greater than 200 µM, an IC50 (Leishmania donovani [2]) greater than 100 µM and a viability at 72 h, 100 µM [3] of 107%.

In the case of `COc1ccc(C(=O)Nc2cc3cc(OC)ccc3n(C)c2=O)cc1`, the minimal effective concentration [1] is reported as greater than 200 µM, the IC50 (Leishmania donovani [2]) is reported as greater than 100 µM and the viability at 72 h, 100 µM [3] is reported as 22%.

With `Cn1c(=O)c([N+](=O)[O-])c(O)c2ccccc21` the minimal effective concentration [1] was greater than 200 µM, the viability at 24 h, 100 µM [4] was 80% and the IC50 (Leishmania donovani [2]) was greater than 100 µM.

`Cc1ccc(S(=O)(=O)Oc2c(NC(=O)CCCCCCCCCCOn3nnc4ccccc43)c(=O)n(C)c3ccccc23)cc1` gave a minimal effective concentration [1] greater than 200 µM, an IC50 (Leishmania donovani [2]) of 37 µM and a viability at 72 h, 100 µM [3] of 69%.

With `CCCC(=O)Nc1c(OS(=O)(=O)c2ccc(C)cc2)c2ccccc2n(C)c1=O` the minimal effective concentration [1] was greater than 200 µM, the IC50 (Leishmania donovani [2]) was 50 µM and the viability at 72 h, 100 µM [3] was 55%.

For `Cn1c(=O)c(NC(=O)c2ccc(F)cc2)c(O)c2ccccc21`, the minimal effective concentration [1] was greater than 200 µM, the IC50 (Leishmania donovani [2]) was greater than 100 µM and the viability at 72 h, 100 µM [3] was 74%.

Molecule `Cc1ccc(S(=O)(=O)Oc2c(NC(=O)c3ccc4c(c3)C=CC(C)(C)O4)c(=O)n(C)c3ccccc23)cc1` has a minimal effective concentration [1] greater than 200 µM, an IC50 (Leishmania donovani [2]) of 30 µM and a viability at 72 h, 100 µM [3] of 37%.

In the case of `Cn1c(=O)c(NC(=O)c2ccc3c(c2)CCC(C)(C)O3)c(O)c2ccccc21`, the minimal effective concentration [1] is reported as greater than 200 µM, the IC50 (Leishmania donovani [2]) is reported as 56 µM and the viability at 72 h, 100 µM [3] is reported as 98%.

`Cn1c(=O)cc(O)c2ccccc21` showed a minimal effective concentration [1] greater than 200 µM, a viability at 24 h, 100 µM [4] of 70% and an IC50 (Leishmania donovani [2]) greater than 100 µM.

With `COc1cc(C(=O)Nc2c(OS(=O)(=O)c3cccs3)c3ccccc3n(C)c2=O)cc(OC)c1OC` the minimal effective concentration [1] was greater than 200 µM, the IC50 (Leishmania donovani [2]) was 14 µM and the viability at 72 h, 100 µM [3] was 77%.

For `N=C(N)c1ccc(OCCCCCOc2ccc(C(=N)N)cc2)cc1` [PENTAMIDINE], the minimal effective concentration [1] was 5 µM, the viability at 24 h, 100 µM [4] was 75% and the IC50 (Leishmania donovani [2]) was 2.84 µM.

Molecule `COc1ccc(C(=O)Nc2c(O)c3ccccc3n(C)c2=O)cc1` has a minimal effective concentration [1] greater than 200 µM, an IC50 (Leishmania donovani [5]) greater than 100 µM and an IC50 (Leishmania donovani [2]) of 11 µM. The viability at 72 h, 100 µM [3] was 81%.

In the case of `COc1ccc(C(=O)Nc2cc3cc(Br)ccc3n(C)c2=O)cc1`, the minimal effective concentration [1] is reported as greater than 200 µM, the IC50 (Leishmania donovani [2]) is reported as greater than 100 µM and the viability at 72 h, 100 µM [3] is reported as 20%.

With `COc1ccc(C(=O)Nc2c(OS(=O)(=O)c3ccc(C)cc3)c3ccccc3n(C)c2=O)cc1` the minimal effective concentration [1] was greater than 200 µM, the IC50 (Leishmania donovani [2]) was 25 µM and the viability at 72 h, 100 µM [3] was 82%.

In the case of `CCCCNc1cc2ccccc2n(C)c1=O`, the minimal effective concentration [1] is reported as greater than 200 µM, the IC50 (Leishmania donovani [2]) is reported as greater than 100 µM and the viability at 72 h, 100 µM [3] is reported as 10%. For the same molecule, the IC50 (MCF7) was 7 µM.

Work on `Cn1c(=O)c(NC(=O)c2ccc3c(c2)C=CC(C)(C)O3)c(O)c2ccccc21` yielded a minimal effective concentration [1] greater than 200 µM, an IC50 (Leishmania donovani [2]) of 53 µM and a viability at 72 h, 100 µM [3] of 100%.

`O=[N+]([O-])c1c(O)nc2ccccc2c1O` gave a minimal effective concentration [1] greater than 200 µM, a viability at 24 h, 100 µM [4] of 90% and an IC50 (Leishmania donovani [2]) greater than 100 µM.

Molecule `Cc1ccc(S(=O)(=O)Oc2c(NC(=O)c3ccc(F)cc3)c(=O)n(C)c3ccccc23)cc1` has a minimal effective concentration [1] greater than 200 µM, an IC50 (Leishmania donovani [2]) of 49 µM and a viability at 72 h, 100 µM [3] of 57%.

With `COc1cc(C(=O)Nc2c(O)c3ccccc3[nH]c2=O)cc(OC)c1OC` the minimal effective concentration [1] was greater than 200 µM, the IC50 (Leishmania donovani [2]) was greater than 100 µM and the viability at 72 h, 100 µM [3] was 76%.

For `COc1cc(C(=O)Nc2c(O)c3ccccc3n(C)c2=O)cc(OC)c1OC`, the minimal effective concentration [1] was greater than 200 µM, the IC50 (Leishmania donovani [5]) was greater than 100 µM and the IC50 (Leishmania donovani [2]) was 3.5 µM. The viability at 72 h, 100 µM [3] was 100%.

`Cc1ccc(S(=O)(=O)Oc2c(NC(=O)c3cc4ccccc4[nH]3)c(=O)n(C)c3ccccc23)cc1` showed a minimal effective concentration [1] greater than 200 µM, an IC50 (Leishmania donovani [2]) of 42 µM and a viability at 72 h, 100 µM [3] of 50%.

Reference: ChEMBL document CHEMBL2021923, “Synthesis and antikinetoplastid activities of 3-substituted quinolinones derivatives” (Eur J Med Chem, 2012)
